Screening data deposited in PubChem BioAssay by several laboratories.
Sampled rows, rich in hits. Any-hit rate of the full collection: about 2.2%.
HNF4A DNA FP = change in binding of human HNF4A to DNA, primary screen, biochemical, fluorescence polarization, FITC-DNA; Hepatocyte nuclear factor 4-alpha (Homo sapiens), P41235; 1 h; activity change, % at 10 µM; actives 0.3% (n = 360,000); in the data active = activity change above about 30%, passing the limit was not always enough
Target sequence (P41235 whole entry, looked up): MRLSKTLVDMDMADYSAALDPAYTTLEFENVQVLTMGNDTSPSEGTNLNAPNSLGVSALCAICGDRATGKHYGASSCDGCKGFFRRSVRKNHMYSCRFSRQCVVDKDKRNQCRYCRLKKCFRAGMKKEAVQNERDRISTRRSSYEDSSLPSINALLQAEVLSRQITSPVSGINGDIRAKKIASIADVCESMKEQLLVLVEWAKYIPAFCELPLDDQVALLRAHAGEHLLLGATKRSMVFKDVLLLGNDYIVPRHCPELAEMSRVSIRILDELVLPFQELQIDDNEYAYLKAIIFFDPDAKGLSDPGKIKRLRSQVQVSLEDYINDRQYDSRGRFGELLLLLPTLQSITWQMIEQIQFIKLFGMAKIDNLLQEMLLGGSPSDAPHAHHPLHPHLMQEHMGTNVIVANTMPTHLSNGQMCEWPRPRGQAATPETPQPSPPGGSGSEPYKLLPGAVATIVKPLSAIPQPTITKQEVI
CSN inh = inhibitors of CSN-mediated cullin deneddylation, primary screen, biochemical, fluorescence polarization, uHTS. COP9 signalosome complex subunit 5 (Homo sapiens), Q92905. Purified CSN, SCF-Nedd8-OG deneddylation. inhibition, % at 12.5 µM. actives 0.38% (n = 360,000). AID 651999, 2013;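 active = pattern-corrected inhibition above about 35%, with an unprinted fluorescence ratio check between 0.5 and 1.5, limit read from the data, passing the limit was not always enough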;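 note: 0% = enzyme with substrate and 100% = substrate without enzyme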
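test system = HEK293T-derived human Csn5 enzyme | amount = 0.24 nM Csn5 enzyme, final concentration | medium = Tris/NaCl/DTT buffer, pH 7.5 | schedule = 90 min reaction at room temperature | signal = FP | evaluation = inhibition of Csn5 cleavage, % | compound dosing = single dose of 12.5 µM compound with 0.25% DMSO | probe or stimulus = 10 nM SCFSkp2-Nedd8OG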
Myeloid diff 2 = induction of myeloid progenitor differentiation, primary screen, cell-based, flow cytometry, MLPCN library | actives 1% (n = 360,000) | calls only at 10 µM | ER-HoxA9 myeloid progenitors, lysozyme-GFP differentiation;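 active = normalized GFP-positive differentiation at or above the plate's own cutoff, the solvent-only control mean plus 3 SD; inconclusive = no clear call, values can overlap the other calls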;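 note: cells exposed to compound for four days before flow analysis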
Granule exo inh = LAMP-1 surface exposure blockers, TALL-104 cells – cell-based, flow cytometry, MLPCN library, primary screen; TALL-104 LAMP-1 surface exposure; cells stimulated with thapsigargin and PMA; AID 651702, 2012; inhibition, % at 10 µM; actives 0.66% (n = 360,000);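 active = inhibition above about 55%, limit read from the data; inconclusive = no clear call, values can overlap the other calls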
* = called active by the depositor; i = inactive; ? = inconclusive; + = active, no number.

SMILES	HNF4A DNA FP	CSN inh	Myeloid diff 2	Granule exo inh
COCCn1c(SCC(=O)c2ccc3c(c2)OCCO3)nnc1C(C)C	1.5	84.4*	i	-2.0
COc1ccc(-c2ccc(C3C(C#N)=C(N)Oc4n[nH]c(C)c43)o2)cc1 (centres undefined)	61.0*	31.1	i	0.4
O=C(Nc1ccc(S(=O)(=O)N2CCCCC2)cc1)C1CCN(C(=O)c2ccco2)CC1	1.3	0.9	+	-11.0
CC1CN(C(=O)c2cc(S(=O)(=O)N(C)c3ccc(F)cc3)ccc2Cl)CC(C)O1 (centres undefined)	-0.8	2.7	i	3.1
CN1C(=O)C(C)(C)c2cc(S(=O)(=O)N3CCN(c4cccc(Cl)c4)CC3)ccc21	-4.1	5.0	+	4.7
O=C1NC(=S)N/C1=C/C=C/c1ccccc1	1.5	2.5	i	4.7
Cc1sc2ccc3sccc3c2[n+]1C	-2.8	-0.3	i	83.1*
Cc1ccc(/C(N)=N/OC(=O)c2ccc(Cl)cc2Cl)cc1	-2.2	-5.6	+	1.8
CC(=O)C(=Nc1ccc(Cl)cc1Cl)NNc1cccc(Cl)c1	2.5	-2.0	i	84.9*
COc1ccc(NS(=O)(=O)c2ccc(N3CCCCC3)c(N)c2)cc1	0.5	0.7	i	-5.2
CCOc1ccccc1CNc1nnnn1C	1.9	3.9	i	-0.4
Cc1ccc(C(=O)CC(=O)c2ccc(C)cc2O)cc1	-4.2	1.7	i	-16.0
Cn1c(=O)[nH]c2c(c1=O)CCO2	4.3	-0.5	i	-7.1
NC(N)=N/N=C/c1ccc(OCc2ccc(Cl)cc2)cc1	3.5	11.9	i	73.3*
O=C(NCCN1CCOCC1)c1ccc(Cl)c(S(=O)(=O)NCc2ccccc2)c1	-5.2	1.7	i	0.1
COc1cc(CNc2ccc(N3CCCC3)cc2)cc(Cl)c1OC	0.2	9.1	+	0.7
CC1=CC(C)(C)N(C(=O)CN2C(=O)c3ccccc3C2=O)c2ccc(C)cc21	1.4	-4.0	i	0.5
CCOc1ccccc1Oc1cn[nH]c1-c1ccc(OCC(=O)NN)cc1O	2.7	1.1	+	28.4
CCSC1=N/C(=C\C=C2/Oc3ccccc3N2CC)C(=O)S1	187.1	117.6	+	-5.7
CCOC(=O)c1cccc(Nc2nc(-c3cccnc3)nc3ccccc23)c1	4.2	3.0	+	-0.2
COc1nc(N)nc(NC(=O)c2cccs2)c1N=O	2.8	5.9	?	105.0*
CC1=C(C(=O)Nc2ccccc2)C(c2ccc(C)o2)n2c(s/c(=C\c3ccco3)c2=O)=N1 (centres undefined)	4.4	12.4	+	-0.8
Cc1sc2c3ccsc3ccc2[n+]1C	4.0	-2.2	i	55.6*
CCc1nnc(NC(=O)C2CCCN(c3nc4ccccc4s3)C2)s1 (centres undefined)	5.7	1.3	i	-4.6
C#CCOCCOCCOCCNc1nc(N2CCN(C(=O)C([C@@H](C)O)n3cc([C@@H](N)CCCCN)nn3)CC2)nc(N2CCN(C(=O)[C@H](CCC(=O)O)n3cc([C@@H](N)[C@H](C)CC)nn3)CC2)n1 (some centres undefined)	-1.4	3.1	+	-3.0
SMILES	HNF4A DNA FP	CSN inh	Myeloid diff 2	Granule exo inh
COc1ccc(OC)c(C2C3CN(C(C)C)CC=C3C(C#N)=C(N)C2(C#N)C#N)c1 (centres undefined)	2.1	-3.8	i	-0.4
O=c1ccc2c(-c3ccccc3)c3ccc(O)cc3oc-2c1	-98.6	-74.7	+	-7.2
CC(=O)c1cccc(OCc2cc(C(=O)N3C[C@H]4CC[C@H]3C4)no2)c1	-1.4	4.5	+	2.0
CC[C@]12c3[nH]c4cc(CCC(=O)N(C)C)ccc4c3CCN1C(=O)[C@@H](CC(=O)NC(C)(C)C)C[C@@H]2C(=O)N1CCN(C(=O)C2CC2)CC1	-5.9	3.2	i	-2.6
COc1ccc(CC2(CO)CCN(S(=O)(=O)c3cccc4cccnc34)CC2)cc1	0.3	-0.7	i	-1.6
O=C(CNC(=O)c1ccc(Br)o1)NCC(=O)OCc1ccccc1	-0.8	-1.8	i	-4.4
c1cncc(-c2ccc3ncnc(NCc4ccc5c(c4)OCO5)c3c2)c1	6.0	2.8	i	6.1
CCNc1ccc(Br)cc(C(=O)/C=C/c2ccc(Cl)cc2)c1=O	-1.4	32.5	i	33.8
CC(=O)N1CCOc2ccc(S(=O)(=O)N3CCN(c4cc(C)ccc4C)CC3)cc21	-5.2	0.7	i	-1.1
CC(/C=C1\SC(=S)N(NC(=O)c2cccc(O)c2)C1=O)=C\c1ccccc1	-0.7	-0.6	i	8.6
COc1cc(/C=C(/C#N)C(=O)c2c(C)[nH]c3ccccc23)ccc1OCC#N	9.6	7.5	i	56.7*
C=CCOC(=O)C1=C[C@H](C(C)(C)C)[C@@H](CCCO)[C@H](OCC)O1	-0.3	6.2	i	69.4*
CCOC(=O)/C(=C\C=C1/Sc2cc(OCC)c(OCC)cc2N1CC)C(C)=O	-90.3	-36.7	+	-3.5
CCOC(=O)c1ccc(-n2c(CCC(=O)O)ccc2-c2ccc(F)cc2)cc1	1.7	42.1*	i	10.4
COc1cc2cc(Oc3ccc4ccc(=O)oc4c3)c(=O)oc2cc1O[C@@H]1O[C@H](CO)[C@@H](O)[C@H](O)[C@H]1O	-27.3	38.0*	i	-4.5
CCOC(=O)c1c(C)nc2c(c1-c1cc(OC)ccc1OC)C(=O)c1ccccc1-2	1.3	4.7	i	-3.4
CCN1CCN(C(=O)c2cc3c(-c4ccc(Cl)cc4)nn(C)c3s2)CC1	-1.8	-1.3	+	5.1
CC(=O)c1c(OC(=O)c2ccccc2)ccnc1C(F)(F)F	0.5	-2.7	i	-1.4
O=C(Cc1ccccc1)NCC(=O)N1CCN(c2ccccc2F)CC1	-2.3	3.0	i	8.9
